This note sets out measurements from ChEMBL document CHEMBL1123927, “Leukotriene receptor antagonists. 2. The [[(tetrazol-5-ylaryl)oxy]methyl]acetophenone derivatives” (J Med Chem, 1987).

The source made the active and inactive calls. The calls are words filed in the database; no cut-off is given here.

The species named for one test is Cavia porcellus. Description: Inhibition of LTD4-induced contraction in guinea pig ileum. Not active at highest concentration tested, 3 x 10 E-6 M. The test is classed as functional.
Settings: not given
The method in brief:
(§1)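 Isolated guinea pig ileum contracted with a submaximal concentration of LTD4. Two, three or four antagonist concentrations were tested on a single ileum. […] Alternatively, pKB was taken as -log of the antagonist concentration producing a twofold rightward shift of the LTD4 concentration-response curve.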
Turning to `CC(=O)c1ccc(COc2ccc(Cc3nnn[nH]3)cc2)cc1O`, the “-Log IC50” value is “inactive”.

A further test is filed under the species Cavia porcellus. As to the kind of experiment: Inhibition of LTD4-induced contraction in guinea pig ileum. Not active at highest concentration tested, 1 x 10 E-5 M. Type of test: functional.
Settings: not given
The method in brief:
as §1
Turning to `CCCc1c(COc2ccc(Cc3nnnn3C)cc2)ccc(C(C)=O)c1O`, the “-Log IC50” value is “inactive”.
Same read-out and setting: for `CCCc1c(COc2ccc(-c3nn[nH]n3)cc2)ccc(C(=O)c2ccccc2)c1O` the value was “inactive”.

The species entered for another test is Cavia porcellus. As to the kind of experiment: Antagonist activity was evaluated against LTD4-induced contraction in guinea pig ileum. The test is classed as functional. The note with it: read-out: pA2 (converted). The method in brief:
as §1
For the molecule `CCCc1c(OCCCCc2nnn[nH]2)ccc(C(C)=O)c1O` [TOMELUKAST], the Kb was 0.0631 µM.

In another test the target is Cysteinyl leukotriene receptor (Cavia porcellus). Description: Inhibition of LTD4-induced contraction in guinea pig ileum.
Settings: not given
On to `CCCc1c(COc2ccc(Cc3nnn(C)n3)cc2)ccc(C(C)=O)c1O`, for which the “-Log IC50” value was 6.2.
On the same count and under the same terms, under `CCCc1c(CSc2ccc(-c3nn[nH]n3)cc2)ccc(C(C)=O)c1O` stands 7.7; under `CCCc1c(COc2ccccc2Cc2nnn[nH]2)ccc(C(C)=O)c1O`, 6.2.
Same read-out and setting: for `CC(=O)c1ccc(COc2ccc(Cc3nnn[nH]3)cc2)c(CC(C)C)c1O` the value was 7.7; for `CCCc1c(OCc2ccc(-c3nn[nH]n3)cc2)ccc(C(C)=O)c1O`, 7; for `CCCc1c(COc2ccc(/C=C/c3nn[nH]n3)cc2)ccc(C(C)=O)c1O`, 7.4.
`CCc1c(COc2ccc(Cc3nnn[nH]3)cc2)ccc(C(C)=O)c1O`: the “-Log IC50” value was found to be 7.9.
Same read-out and setting: under `CCCc1c(COc2ccc(OCc3nn[nH]n3)cc2)ccc(C(C)=O)c1O` stands 7.8; under `CCCc1c(COc2ccc(CCCc3nnn[nH]3)cc2)ccc(C(C)=O)c1O`, 7.3; under `CCCc1c(COc2ccc(Cc3nnn[nH]3)cc2)ccc(C(C)=O)c1OC`, 6.3.
Still for that read-out and setting: for `CCCc1c(COc2cccc(OCc3nn[nH]n3)c2)ccc(C(C)=O)c1O` the value was 8; for `CCCc1c(COc2ccc(Cc3nnn[nH]3)cc2)ccc(/C(C)=N\O)c1O`, 5.8; for `CC(=O)c1ccc(COc2ccc(-c3nn[nH]n3)cc2)c(C)c1O`, 7.
Same read-out and setting: for `CCCc1c(COc2ccc(Cc3nnn[nH]3)cc2)ccc(C(=O)CC)c1O` the value was 7; for `CCCc1c(COCCOc2ccc(Cc3nnn[nH]3)cc2)ccc(C(C)=O)c1O`, 7.
Turning to `CCCCc1c(COc2ccc(Cc3nnn[nH]3)cc2)ccc(C(C)=O)c1O`, the “-Log IC50” value was 7.8.
On the same count and under the same terms, for `CCc1c(COc2ccc(-c3nn[nH]n3)cc2)ccc(C(C)=O)c1O` the value was 7.9; for `CCCc1c(COc2ccc(-c3nn[nH]n3)cc2)ccc(C=O)c1O`, 6.4; for `CCCc1c(COc2ccc(CCc3nnn[nH]3)cc2)ccc(C(C)=O)c1O`, 8.1.
The same measure, in the same setting: under `CCCc1c(COc2ccc(C(C)c3nnn[nH]3)cc2)ccc(C(C)=O)c1O` (stereo unspecified) stands 7.9; under `CCCc1c(COc2cccc(Cc3nnn[nH]3)c2)ccc(C(C)=O)c1O`, 7.
Still for that read-out and setting: for `CCCCc1c(COc2ccc(-c3nn[nH]n3)cc2)ccc(C(C)=O)c1O` the value was 7.9; for `CCCc1c(COc2ccc(-c3nn[nH]n3)cc2)ccc(C(C)=O)c1O`, 8; for `CCCc1c(CSCc2ccc(-c3nn[nH]n3)cc2)ccc(C(C)=O)c1O`, 6.5.
Turning to `CCCc1c(CNc2ccc(Cc3nnn[nH]3)cc2)ccc(C(C)=O)c1O`, the “-Log IC50” value was 7.5.
The same measure, in the same setting: under `CCCc1c(COc2ccc(Cc3nnn[nH]3)cc2)ccc(C(C)=O)c1O` [LY-163443] stands 8; under `CCCc1c(COCCOc2ccc(-c3nn[nH]n3)cc2)ccc(C(C)=O)c1O`, 7.3.
